Assay results taken from ChEMBL document CHEMBL1649446, “Comparative antipneumococcal activities of sulopenem and other drugs” (2009).
Values after ≈ are worked out from the molar mass of the structure shown.

Legend:
Assay type in all cases: functional
Streptococcus pneumoniae [1] = assay: Antimicrobial activity against penicillin-susceptible Streptococcus pneumoniae by agar dilution method
Streptococcus pneumoniae [2] = assay: Antimicrobial activity against penicillin-intermediate Streptococcus pneumoniae by agar dilution method
Streptococcus pneumoniae [3] = assay: Antimicrobial activity against penicillin-resistant Streptococcus pneumoniae by agar dilution method
Method in brief: (§1)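 Agar dilution MIC on Mueller-Hinton agar with 5% sheep blood, inocula 10^4 CFU/spot; amoxicillin-clavulanate combined 1:2; S. pneumoniae ATCC 49619 quality control each run.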

Streptococcus pneumoniae [4] = assay: Antimicrobial activity against penicillin-susceptible Streptococcus pneumoniae by agar dilution method in presence of beta-lactamase inhibitor clavulanic acid
Streptococcus pneumoniae [5] = assay: Antimicrobial activity against penicillin-intermediate Streptococcus pneumoniae by agar dilution method in presence of beta-lactamase inhibitor clavulanic acid
Method in brief: (§2)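 Agar dilution MIC on Mueller-Hinton agar with 5% sheep blood at 10^4 CFU/spot. Clavulanate combined with amoxicillin 1:2. Control S. pneumoniae ATCC 49619 included in each run. Penicillin categories: intermediate 0.125–1.0 μg/ml, resistant 2.0–16.0 μg/ml. MIC50/MIC90 taken across strain sets, including 45 drug-resistant serotype 19A isolates.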

Streptococcus pneumoniae [6] = assay: Antimicrobial activity against penicillin-resistant Streptococcus pneumoniae by agar dilution method in presence of beta-lactamase inhibitor clavulanic acid; method in brief: as §2
Streptococcus pneumoniae [7] = assay: Antimicrobial activity against Streptococcus pneumoniae 19A by agar dilution method; method in brief: as §1
Streptococcus pneumoniae [8] = assay: Antimicrobial activity against Streptococcus pneumoniae 19A by agar dilution method in presence of beta-lactamase inhibitor clavulanic acid; method in brief: as §2
Streptococcus pneumoniae [9] = assay: Antimicrobial activity against Streptococcus pneumoniae 1 by time-kill analysis
Method in brief: (§3)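 Time-kill in cation-adjusted Mueller-Hinton broth with 5% lysed horse blood; inocula 5 × 105 to 5 × 10^6 CFU/ml; drugs at MIC, 2× and 4× MIC; 35°C shaking water bath; viable counts at 0, 3, 6, 12 and 24 h. Bactericidal if ≥3 log10 CFU/ml (99.9%) reduction from original inoculum; 90% and 99% killing also scored.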

Streptococcus pneumoniae [10] = assay: Antimicrobial activity against Streptococcus pneumoniae 2 by time-kill analysis
Method in brief: (§4)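 Time-kill in cation-adjusted Mueller-Hinton broth with 5% lysed horse blood; inocula 5 × 105 to 5 × 10^6 CFU/ml; drugs at MIC, 2× and 4× MIC; 35°C shaking water bath; viable counts at 0, 3, 6, 12, 24 h. Bactericidal = ≥3 log10 CFU/ml (99.9%) drop from original inoculum; 90%/99%/99.9% killing scored per strain.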

Streptococcus pneumoniae [11] = assay: Antimicrobial activity against Streptococcus pneumoniae 3 by time-kill analysis; method in brief: as §4
Streptococcus pneumoniae [12] = assay: Antimicrobial activity against Streptococcus pneumoniae 4 by time-kill analysis; method in brief: as §4
Streptococcus pneumoniae [13] = assay: Antimicrobial activity against Streptococcus pneumoniae 5 by time-kill analysis; method in brief: as §3
Streptococcus pneumoniae [14] = assay: Antimicrobial activity against Streptococcus pneumoniae 6 by time-kill analysis; method in brief: as §4
Streptococcus pneumoniae [15] = assay: Antimicrobial activity against Streptococcus pneumoniae 7 by time-kill analysis; method in brief: as §4
Streptococcus pneumoniae [16] = assay: Antimicrobial activity against Streptococcus pneumoniae 8 by time-kill analysis; method in brief: as §4
Streptococcus pneumoniae [17] = assay: Antimicrobial activity against Streptococcus pneumoniae 9 by time-kill analysis; method in brief: as §3
Streptococcus pneumoniae [18] = assay: Antimicrobial activity against Streptococcus pneumoniae 10 by time-kill analysis; method in brief: as §4
Streptococcus pneumoniae [19] = assay: Antimicrobial activity against Streptococcus pneumoniae 11 by time-kill analysis; method in brief: as §4
Streptococcus pneumoniae [20] = assay: Antimicrobial activity against Streptococcus pneumoniae 12 by time-kill analysis; method in brief: as §4
Streptococcus pneumoniae [21] = assay: Antimicrobial activity against Streptococcus pneumoniae isolate 24 by agar dilution method
Streptococcus pneumoniae [22] = assay: Antimicrobial activity against Streptococcus pneumoniae isolate 33 by agar dilution method; method in brief: as §1
Streptococcus pneumoniae [23] = assay: Antimicrobial activity against Streptococcus pneumoniae isolate 37 by agar dilution method; method in brief: as §1
Streptococcus pneumoniae [24] = assay: Antimicrobial activity against Streptococcus pneumoniae isolate 1055 by agar dilution method
Streptococcus pneumoniae [25] = assay: Antimicrobial activity against Streptococcus pneumoniae isolate 1146 by agar dilution method; method in brief: as §1
Streptococcus pneumoniae [26] = assay: Antimicrobial activity against Streptococcus pneumoniae isolate 1147 by agar dilution method; method in brief: as §1
Streptococcus pneumoniae [27] = assay: Antimicrobial activity against Streptococcus pneumoniae isolate 1384 by agar dilution method; method in brief: as §1
Streptococcus pneumoniae [28] = assay: Antimicrobial activity against Streptococcus pneumoniae isolate 1394 by agar dilution method
Streptococcus pneumoniae [29] = assay: Antimicrobial activity against Streptococcus pneumoniae isolate 1397 by agar dilution method; method in brief: as §1
Streptococcus pneumoniae [30] = assay: Antimicrobial activity against Streptococcus pneumoniae isolate 1424 by agar dilution method; method in brief: as §1
Streptococcus pneumoniae [31] = assay: Antimicrobial activity against Streptococcus pneumoniae isolate 1564 by agar dilution method
Streptococcus pneumoniae [32] = assay: Antimicrobial activity against Streptococcus pneumoniae isolate 2617 by agar dilution method; method in brief: as §1
Streptococcus pneumoniae [33] = assay: Antimicrobial activity against Streptococcus pneumoniae isolate 2686 by agar dilution method; method in brief: as §1
Streptococcus pneumoniae [34] = assay: Antimicrobial activity against Streptococcus pneumoniae isolate 2688 by agar dilution method; method in brief: as §1
Streptococcus pneumoniae [35] = assay: Antimicrobial activity against Streptococcus pneumoniae isolate 2874 by agar dilution method; method in brief: as §1
Streptococcus pneumoniae [36] = assay: Antimicrobial activity against Streptococcus pneumoniae isolate 2880 by agar dilution method; method in brief: as §1
Streptococcus pneumoniae [37] = assay: Antimicrobial activity against Streptococcus pneumoniae isolate 3260 by agar dilution method
Streptococcus pneumoniae [38] = assay: Antimicrobial activity against Streptococcus pneumoniae isolate 3263 by agar dilution method
Streptococcus pneumoniae [39] = assay: Antimicrobial activity against Streptococcus pneumoniae isolate 3275 by agar dilution method; method in brief: as §1
Streptococcus pneumoniae [40] = assay: Antimicrobial activity against Streptococcus pneumoniae isolate 3282 by agar dilution method
Streptococcus pneumoniae [41] = assay: Antimicrobial activity against Streptococcus pneumoniae isolate 3346 by agar dilution method
Streptococcus pneumoniae [42] = assay: Antimicrobial activity against Streptococcus pneumoniae isolate 3374 by agar dilution method; method in brief: as §1
Streptococcus pneumoniae [43] = assay: Antimicrobial activity against Streptococcus pneumoniae isolate 3412 by agar dilution method; method in brief: as §1
Streptococcus pneumoniae [44] = assay: Antimicrobial activity against Streptococcus pneumoniae isolate 3455 by agar dilution method
Streptococcus pneumoniae [45] = assay: Antimicrobial activity against Streptococcus pneumoniae isolate 3458 by agar dilution method
Streptococcus pneumoniae [46] = assay: Antimicrobial activity against Streptococcus pneumoniae isolate 3481 by agar dilution method; method in brief: as §1
Streptococcus pneumoniae [47] = assay: Antimicrobial activity against Streptococcus pneumoniae isolate 3587 by agar dilution method
Streptococcus pneumoniae [48] = assay: Antimicrobial activity against Streptococcus pneumoniae isolate 3681 by agar dilution method; method in brief: as §1
Streptococcus pneumoniae [49] = assay: Antimicrobial activity against Streptococcus pneumoniae isolate 3791 by agar dilution method; method in brief: as §1
Streptococcus pneumoniae [50] = assay: Antimicrobial activity against Streptococcus pneumoniae isolate 4747 by agar dilution method; method in brief: as §1
Streptococcus pneumoniae [51] = assay: Antimicrobial activity against Streptococcus pneumoniae isolate 4755 by agar dilution method; method in brief: as §1
Streptococcus pneumoniae [52] = assay: Antimicrobial activity against Streptococcus pneumoniae 1 by time-kill analysis in presence of beta-lactamase inhibitor clavulanic acid
Streptococcus pneumoniae [53] = assay: Antimicrobial activity against Streptococcus pneumoniae 2 by time-kill analysis in presence of beta-lactamase inhibitor clavulanic acid
Streptococcus pneumoniae [54] = assay: Antimicrobial activity against Streptococcus pneumoniae 3 by time-kill analysis in presence of beta-lactamase inhibitor clavulanic acid
Streptococcus pneumoniae [55] = assay: Antimicrobial activity against Streptococcus pneumoniae 4 by time-kill analysis in presence of beta-lactamase inhibitor clavulanic acid
Streptococcus pneumoniae [56] = assay: Antimicrobial activity against Streptococcus pneumoniae 5 by time-kill analysis in presence of beta-lactamase inhibitor clavulanic acid
Streptococcus pneumoniae [57] = assay: Antimicrobial activity against Streptococcus pneumoniae 6 by time-kill analysis in presence of beta-lactamase inhibitor clavulanic acid
Streptococcus pneumoniae [58] = assay: Antimicrobial activity against Streptococcus pneumoniae 7 by time-kill analysis in presence of beta-lactamase inhibitor clavulanic acid
Streptococcus pneumoniae [59] = assay: Antimicrobial activity against Streptococcus pneumoniae 8 by time-kill analysis in presence of beta-lactamase inhibitor clavulanic acid
Streptococcus pneumoniae [60] = assay: Antimicrobial activity against Streptococcus pneumoniae 9 by time-kill analysis in presence of beta-lactamase inhibitor clavulanic acid
Streptococcus pneumoniae [61] = assay: Antimicrobial activity against Streptococcus pneumoniae 10 by time-kill analysis in presence of beta-lactamase inhibitor clavulanic acid
Streptococcus pneumoniae [62] = assay: Antimicrobial activity against Streptococcus pneumoniae 11 by time-kill analysis in presence of beta-lactamase inhibitor clavulanic acid
Streptococcus pneumoniae [63] = assay: Antimicrobial activity against Streptococcus pneumoniae 12 by time-kill analysis in presence of beta-lactamase inhibitor clavulanic acid

SMILES: CC1(C)S[C@@H]2[C@H](NC(=O)[C@H](N)c3ccc(O)cc3)C(=O)N2[C@H]1C(=O)O [AMOXICILLIN]
- MIC50 (Streptococcus pneumoniae [1]): 0.03 µg/mL (≈ 0.0821 µM)
- MIC90 (Streptococcus pneumoniae [1]): 0.03 µg/mL (≈ 0.0821 µM)
- MIC50 (Streptococcus pneumoniae [2]): 0.25 µg/mL (≈ 0.684 µM)
- MIC90 (Streptococcus pneumoniae [2]): 1 µg/mL (≈ 2.74 µM)
- MIC50 (Streptococcus pneumoniae [3]): 2 µg/mL (≈ 5.47 µM)
- MIC90 (Streptococcus pneumoniae [3]): 8 µg/mL (≈ 21.9 µM)
- MIC50 (Streptococcus pneumoniae [4]): 0.03 µg/mL
- MIC90 (Streptococcus pneumoniae [4]): 0.03 µg/mL
- MIC50 (Streptococcus pneumoniae [5]): 0.25 µg/mL
- MIC90 (Streptococcus pneumoniae [5]): 1 µg/mL
- MIC50 (Streptococcus pneumoniae [6]): 2 µg/mL
- MIC90 (Streptococcus pneumoniae [6]): 4 µg/mL
- MIC50 (Streptococcus pneumoniae [7]): 8 µg/mL (≈ 21.9 µM)
- MIC90 (Streptococcus pneumoniae [7]): 8 µg/mL (≈ 21.9 µM)
- MIC50 (Streptococcus pneumoniae [8]): 8 µg/mL
- MIC90 (Streptococcus pneumoniae [8]): 8 µg/mL
- MIC (Streptococcus pneumoniae [9]): 0.03 µg/mL (≈ 0.0821 µM)
- MIC (Streptococcus pneumoniae [10]): 0.03 µg/mL (≈ 0.0821 µM)
- MIC (Streptococcus pneumoniae [11]): 0.5 µg/mL (≈ 1.37 µM)
- MIC (Streptococcus pneumoniae [12]): 2 µg/mL (≈ 5.47 µM)
- MIC (Streptococcus pneumoniae [13]): 8 µg/mL (≈ 21.9 µM)
- MIC (Streptococcus pneumoniae [14]): 0.25 µg/mL (≈ 0.684 µM)
- MIC (Streptococcus pneumoniae [15]): 2 µg/mL (≈ 5.47 µM)
- MIC (Streptococcus pneumoniae [16]): 2 µg/mL (≈ 5.47 µM)
- MIC (Streptococcus pneumoniae [17]): 0.25 µg/mL (≈ 0.684 µM)
- MIC (Streptococcus pneumoniae [18]): 0.06 µg/mL (≈ 0.164 µM)
- MIC (Streptococcus pneumoniae [19]): 2 µg/mL (≈ 5.47 µM)
- MIC (Streptococcus pneumoniae [20]): 1 µg/mL (≈ 2.74 µM)
- MIC (Streptococcus pneumoniae [21]): 2 µg/mL (≈ 5.47 µM)
- MIC (Streptococcus pneumoniae [22]): 2 µg/mL (≈ 5.47 µM)
- MIC (Streptococcus pneumoniae [23]): 2 µg/mL (≈ 5.47 µM)
- MIC (Streptococcus pneumoniae [24]): 4 µg/mL (≈ 10.9 µM)
- MIC (Streptococcus pneumoniae [25]): 4 µg/mL (≈ 10.9 µM)
- MIC (Streptococcus pneumoniae [26]): 4 µg/mL (≈ 10.9 µM)
- MIC (Streptococcus pneumoniae [27]): 4 µg/mL (≈ 10.9 µM)
- MIC (Streptococcus pneumoniae [28]): 8 µg/mL (≈ 21.9 µM)
- MIC (Streptococcus pneumoniae [29]): 4 µg/mL (≈ 10.9 µM)
- MIC (Streptococcus pneumoniae [30]): 8 µg/mL (≈ 21.9 µM)
- MIC (Streptococcus pneumoniae [31]): 4 µg/mL (≈ 10.9 µM)
- MIC (Streptococcus pneumoniae [32]): 1 µg/mL (≈ 2.74 µM)
- MIC (Streptococcus pneumoniae [33]): 8 µg/mL (≈ 21.9 µM)
- MIC (Streptococcus pneumoniae [34]): 16 µg/mL (≈ 43.8 µM)
- MIC (Streptococcus pneumoniae [35]): 0.5 µg/mL (≈ 1.37 µM)
- MIC (Streptococcus pneumoniae [36]): 0.125 µg/mL (≈ 0.342 µM)
- MIC (Streptococcus pneumoniae [37]): 8 µg/mL (≈ 21.9 µM)
- MIC (Streptococcus pneumoniae [38]): 2 µg/mL (≈ 5.47 µM)
- MIC (Streptococcus pneumoniae [39]): 1 µg/mL (≈ 2.74 µM)
- MIC (Streptococcus pneumoniae [40]): 4 µg/mL (≈ 10.9 µM)
- MIC (Streptococcus pneumoniae [41]): 8 µg/mL (≈ 21.9 µM)
- MIC (Streptococcus pneumoniae [42]): 1 µg/mL (≈ 2.74 µM)
- MIC (Streptococcus pneumoniae [43]): 4 µg/mL (≈ 10.9 µM)
- MIC (Streptococcus pneumoniae [44]): 8 µg/mL (≈ 21.9 µM)
- MIC (Streptococcus pneumoniae [45]): 8 µg/mL (≈ 21.9 µM)
- MIC (Streptococcus pneumoniae [46]): 8 µg/mL (≈ 21.9 µM)
- MIC (Streptococcus pneumoniae [47]): 1 µg/mL (≈ 2.74 µM)
- MIC (Streptococcus pneumoniae [48]): 2 µg/mL (≈ 5.47 µM)
- MIC (Streptococcus pneumoniae [49]): 2 µg/mL (≈ 5.47 µM)
- MIC (Streptococcus pneumoniae [50]): 8 µg/mL (≈ 21.9 µM)
- MIC (Streptococcus pneumoniae [51]): 4 µg/mL (≈ 10.9 µM)
- MIC (Streptococcus pneumoniae [52]): 0.03 µg/mL
- MIC (Streptococcus pneumoniae [53]): 0.03 µg/mL
- MIC (Streptococcus pneumoniae [54]): 0.5 µg/mL
- MIC (Streptococcus pneumoniae [55]): 2 µg/mL
- MIC (Streptococcus pneumoniae [56]): 8 µg/mL
- MIC (Streptococcus pneumoniae [57]): 0.25 µg/mL
- MIC (Streptococcus pneumoniae [58]): 2 µg/mL
- MIC (Streptococcus pneumoniae [59]): 2 µg/mL
- MIC (Streptococcus pneumoniae [60]): 0.25 µg/mL
- MIC (Streptococcus pneumoniae [61]): 0.06 µg/mL
- MIC (Streptococcus pneumoniae [62]): 2 µg/mL
- MIC (Streptococcus pneumoniae [63]): 1 µg/mL
